Assay results collected from several papers.
Protocols differ between the studies behind these lines.
P2RY14: P2Y purinoceptor 14 (P2RY14, Homo sapiens, UniProt Q15391)
JAK3 JH1: Tyrosine-protein kinase JAK3, JH1 (JAK3, Homo sapiens, UniProt P52333)
Nuclear receptor subfamily 4 group A member 2: Nuclear receptor subfamily 4 group A member 2 (Homo sapiens, UniProt P43354)

| SMILES | target | assay | test system | setting | quantity | value |
| --- | --- | --- | --- | --- | --- | --- |
| C#Cc1cnc(Nc2ccc(CO)cc2)nc1Nc1ccccc1C(=O)NC | Interleukin-1 receptor-associated kinase 4 (IRAK4, Homo sapiens, UniProt Q9NWZ3) | enzyme activity, inhibitor, radiometric | – | 1 µM | remaining activity | 1.23% |
| O=C(N[C@@H](Cc1c[nH]c2ccccc12)C(=O)O)c1cscn1 | P2RY14 | cAMP, antagonist | HEK293 | 0.1 µM | inhibition | 60.5% |
| Cc1cc(O)c(-c2ccc([C@@H](C)CN(C)C)cc2)c2c1[nH]c(=O)c1sccc12 | Eukaryotic elongation factor 2 kinase (EEF2K, Homo sapiens, UniProt O00418) | enzyme activity, inhibitor | – | 0.1 µM | inhibition | 9.25% |
| C1=C/COCc2cc(ccc2OCCN2CCCC2)Nc2nccc(n2)-c2cccc(c2)COC/1 | JAK3 JH1 | cell-free assay | – | 0.1 µM | remaining signal | 7.2% |
| CCN1/C(=C/C(C)=O)Sc2ccc(F)cc21 | Corticotropin-releasing factor receptor 1 (CRHR1, Homo sapiens, UniProt P34998) | ligand displacement, radioligand | – | 10 µM | inhibition | 0% |
| CCN1CCN(c2cc(N3CCN(CC)CC3)nc(NCCNc3ccnc4cc(Cl)ccc34)n2)CC1 | Nuclear receptor subfamily 4 group A member 2 | thermal stability, DSF | – | 100 µM | ΔTm | -0.12 °C |
| CCCCC(=O)Nc1ccc(-c2ccc3ncn(CCC)c(=O)c3c2)cn1 | JAK3 JH1 | binding, competition with immobilised ligand | – | 0.5 µM | remaining binding | 100% |
| C#Cc1cc(-c2cc(Nc3nc(N[C@@H](C)c4ccc(F)cn4)ncc3Cl)n[nH]2)ccc1C=O | TRAF2 and NCK-interacting protein kinase (TNIK, Homo sapiens, UniProt Q9UKE5) | enzyme activity, inhibitor | – | 0.2 µM | inhibition | 56.6% |
| O=C(N[C@@H](Cc1c[nH]c2ccccc12)C(=O)O)c1cccs1 | P2RY14 | cAMP, antagonist | HEK293 | 0.1 µM | inhibition | 68% |
| CCCCCCCC(=O)c1c(O)cc(O)cc1CC(=O)OCC | Nuclear receptor subfamily 4 group A member 2 | thermal stability, DSF | – | 100 µM | ΔTm | -3.11 °C |
| O=C(COc1ccc(Br)cc1)N[C@@H](Cc1c[nH]c2ccccc12)C(=O)O | P2RY14 | cAMP, antagonist | HEK293 | 0.1 µM | inhibition | 39% |
| Cc1onc(-c2ccccc2)c1-c1ccc(S(N)(=O)=O)cc1 | Nuclear receptor subfamily 4 group A member 2 | thermal stability, DSF | – | 100 µM | ΔTm | -1 °C |
| CC(C)OC(=O)[C@H](Cc1c[nH]c2ccccc12)NC(=O)COc1ccccc1 | P2RY14 | cAMP, antagonist | HEK293 | 0.1 µM | inhibition | 79.3% |
| CN1C(C(=O)Nc2ccccn2)=C(O)c2sc(Cl)cc2S1(=O)=O | Nuclear receptor subfamily 4 group A member 2 | thermal stability, DSF | – | 100 µM | ΔTm | 0.18 °C |
| COC(=O)[C@H](Cc1c[nH]c2ccccc12)NC(=O)COc1ccc(C)cc1 | P2RY14 | cAMP, antagonist | HEK293 | 0.1 µM | inhibition | -20% |
| COc1ccc2oc(-c3ccc4nc(N)oc4c3)c/c(=N\c3ccccc3NC(=O)CCN)c2c1 | Tyrosine-protein kinase JAK3 (JAK3, Homo sapiens, UniProt P52333) | binding | – | 1 µM | remaining binding | 93% |
| CC(C)OC(=O)[C@H](Cc1c[nH]c2ccccc12)NC(=O)C1COc2ccccc2O1 (stereo partly drawn) | P2RY14 | cAMP, antagonist | HEK293 | 0.1 µM | inhibition | 9.84% |
| COCCOCc1ccc(-c2cc3onc(-c4ccccc4)c3c(=O)n2C)cc1 | Nuclear receptor subfamily 4 group A member 2 | thermal stability, DSF | – | 100 µM | ΔTm | -0.54 °C |
